Assays:
Format in all cases: cell membranes, Membrane
D(2) dopamine receptor [1] = target: T1, D(2) dopamine receptor (Rattus norvegicus, UniProt P61169); test: Inhibition of specific binding of [3H]spiroperidol to Dopamine receptor D2 in rat striatal membranes
How it was run: (§1)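 Competition radioligand binding in rat striatal membranes: D2 sites labelled with [3H]spiroperidol and D1 sites with [3H]SCH-23390. Inhibition of specific binding was measured. Three experiments, each in duplicate. Compounds were tested up to 5 μM, and those without binding at that level were scored not active.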

D(1A) dopamine receptor [2] = target: T2, D(1A) dopamine receptor (Rattus norvegicus, UniProt P18901); test: Displacement of [3H]-SCH- 23390 from Dopamine receptor D1 of rat striatal membranes; how it was run: as §1
[3] = target: T3, Adrenergic receptor alpha-2 (Rattus norvegicus, UniProt P22086+P19328+P22909); test: Displacement of [3H]rauwolscine from Alpha-2 adrenergic receptor of rat cortical membranes
T3 sequence (P22086 whole entry): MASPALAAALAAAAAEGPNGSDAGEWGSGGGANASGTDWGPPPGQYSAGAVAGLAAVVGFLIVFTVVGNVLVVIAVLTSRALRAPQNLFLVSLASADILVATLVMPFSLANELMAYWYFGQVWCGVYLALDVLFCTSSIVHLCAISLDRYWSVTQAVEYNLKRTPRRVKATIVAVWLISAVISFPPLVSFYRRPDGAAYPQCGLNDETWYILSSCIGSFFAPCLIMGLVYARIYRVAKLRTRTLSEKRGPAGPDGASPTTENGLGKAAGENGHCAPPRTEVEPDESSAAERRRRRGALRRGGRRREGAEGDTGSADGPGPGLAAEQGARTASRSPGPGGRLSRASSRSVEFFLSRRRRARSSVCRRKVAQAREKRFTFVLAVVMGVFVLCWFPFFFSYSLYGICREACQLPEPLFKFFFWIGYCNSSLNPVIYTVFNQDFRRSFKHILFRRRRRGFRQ
T3 sequence (P19328 whole entry): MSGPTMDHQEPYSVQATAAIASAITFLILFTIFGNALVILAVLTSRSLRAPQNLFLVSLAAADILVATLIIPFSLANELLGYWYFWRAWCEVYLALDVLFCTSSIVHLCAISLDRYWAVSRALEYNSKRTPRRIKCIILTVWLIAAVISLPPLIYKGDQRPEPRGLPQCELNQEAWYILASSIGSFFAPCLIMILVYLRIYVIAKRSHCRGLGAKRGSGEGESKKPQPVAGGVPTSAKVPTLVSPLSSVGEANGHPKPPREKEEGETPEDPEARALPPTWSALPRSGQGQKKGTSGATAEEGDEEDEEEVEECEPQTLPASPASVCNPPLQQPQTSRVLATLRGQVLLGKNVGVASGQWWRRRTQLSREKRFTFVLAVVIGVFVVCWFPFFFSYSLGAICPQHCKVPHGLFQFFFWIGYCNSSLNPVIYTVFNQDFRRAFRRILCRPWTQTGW
T3 sequence (P22909 whole entry): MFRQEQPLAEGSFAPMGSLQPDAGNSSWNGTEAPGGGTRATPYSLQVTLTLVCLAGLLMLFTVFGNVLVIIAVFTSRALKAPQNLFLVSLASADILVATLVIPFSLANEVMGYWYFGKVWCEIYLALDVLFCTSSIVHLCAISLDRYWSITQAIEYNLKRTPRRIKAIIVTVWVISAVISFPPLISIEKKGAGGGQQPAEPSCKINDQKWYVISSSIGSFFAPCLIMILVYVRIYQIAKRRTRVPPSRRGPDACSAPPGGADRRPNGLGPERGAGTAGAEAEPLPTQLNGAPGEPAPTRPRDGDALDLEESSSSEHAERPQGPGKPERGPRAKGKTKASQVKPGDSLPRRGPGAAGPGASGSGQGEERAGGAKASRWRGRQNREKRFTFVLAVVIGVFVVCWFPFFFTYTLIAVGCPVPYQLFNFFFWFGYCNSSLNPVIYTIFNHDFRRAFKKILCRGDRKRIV

[4] = target: T4, Adrenergic receptor alpha-1 (Rattus norvegicus, UniProt P15823+P23944+P43140); test: Displacement of [3H]prazosin from Alpha-1 adrenergic receptor of rat cortical membranes
T4 sequence (P15823 whole entry): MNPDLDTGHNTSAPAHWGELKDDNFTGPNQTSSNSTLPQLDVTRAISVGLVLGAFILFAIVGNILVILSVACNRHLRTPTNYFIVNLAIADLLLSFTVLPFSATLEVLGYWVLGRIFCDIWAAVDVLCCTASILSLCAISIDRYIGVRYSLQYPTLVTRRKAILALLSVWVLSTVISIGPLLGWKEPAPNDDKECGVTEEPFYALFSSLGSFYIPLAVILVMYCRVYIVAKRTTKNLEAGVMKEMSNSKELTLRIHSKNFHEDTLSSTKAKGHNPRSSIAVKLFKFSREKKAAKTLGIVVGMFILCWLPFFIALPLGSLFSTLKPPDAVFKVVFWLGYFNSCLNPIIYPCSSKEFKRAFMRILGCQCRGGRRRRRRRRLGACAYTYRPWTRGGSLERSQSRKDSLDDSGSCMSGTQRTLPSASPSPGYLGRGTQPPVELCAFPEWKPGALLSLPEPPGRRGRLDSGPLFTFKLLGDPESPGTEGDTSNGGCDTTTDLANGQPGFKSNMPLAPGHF
T4 sequence (P23944 whole entry): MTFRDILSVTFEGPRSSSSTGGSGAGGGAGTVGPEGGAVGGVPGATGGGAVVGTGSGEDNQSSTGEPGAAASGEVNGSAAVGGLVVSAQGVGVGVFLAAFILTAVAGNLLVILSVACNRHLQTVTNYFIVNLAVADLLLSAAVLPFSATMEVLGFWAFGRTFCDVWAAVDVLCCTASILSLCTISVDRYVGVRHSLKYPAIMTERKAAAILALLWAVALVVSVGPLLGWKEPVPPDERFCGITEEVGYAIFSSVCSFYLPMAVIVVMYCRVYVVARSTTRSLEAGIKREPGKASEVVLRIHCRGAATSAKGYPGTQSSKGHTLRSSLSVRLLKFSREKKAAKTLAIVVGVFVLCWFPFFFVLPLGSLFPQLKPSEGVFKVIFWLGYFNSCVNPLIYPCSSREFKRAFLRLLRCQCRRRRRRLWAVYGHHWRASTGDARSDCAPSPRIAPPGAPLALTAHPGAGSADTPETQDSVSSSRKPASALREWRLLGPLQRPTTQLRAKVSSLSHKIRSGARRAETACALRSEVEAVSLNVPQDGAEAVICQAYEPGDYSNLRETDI
T4 sequence (P43140 whole entry): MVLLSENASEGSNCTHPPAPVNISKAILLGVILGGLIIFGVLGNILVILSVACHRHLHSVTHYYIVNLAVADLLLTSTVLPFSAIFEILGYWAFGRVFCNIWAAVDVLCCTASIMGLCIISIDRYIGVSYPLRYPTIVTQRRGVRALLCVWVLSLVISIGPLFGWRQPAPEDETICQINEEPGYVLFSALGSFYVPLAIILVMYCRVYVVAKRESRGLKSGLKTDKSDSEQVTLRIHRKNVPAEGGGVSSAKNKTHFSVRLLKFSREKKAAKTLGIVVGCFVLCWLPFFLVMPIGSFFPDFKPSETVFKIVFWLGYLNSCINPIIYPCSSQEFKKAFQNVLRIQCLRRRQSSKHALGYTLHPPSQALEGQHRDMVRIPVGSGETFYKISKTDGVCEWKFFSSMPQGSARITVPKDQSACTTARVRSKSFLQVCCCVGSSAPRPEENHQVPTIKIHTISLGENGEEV

D(2) dopamine receptor [5] = target: T1, D(2) dopamine receptor; test: Displacement of [3H]spiroperidol from Dopamine receptor D2 of rat striatal membranes; how it was run: as §1
D(1A) dopamine receptor [6] = target: T2, D(1A) dopamine receptor; test: Inhibition of specific binding of [3H]-SCH- 23390 to Dopamine receptor D1 in rat striatal membranes; NA= Not active up to a concentration of 5 uM; how it was run: as §1
[7] = target: T3, Adrenergic receptor alpha-2; test: Inhibition of specific binding of [3H]rauwolscine to Alpha-2 adrenergic receptor in rat cortical membranes
D(1A) dopamine receptor [8] = target: T2, D(1A) dopamine receptor; test: Inhibition of specific binding of [3H]-SCH- 23390 to Dopamine receptor D1 in rat striatal membranes; Not active up to a concentration of 5 uM; how it was run: as §1

T1 sequence (P61169 whole entry): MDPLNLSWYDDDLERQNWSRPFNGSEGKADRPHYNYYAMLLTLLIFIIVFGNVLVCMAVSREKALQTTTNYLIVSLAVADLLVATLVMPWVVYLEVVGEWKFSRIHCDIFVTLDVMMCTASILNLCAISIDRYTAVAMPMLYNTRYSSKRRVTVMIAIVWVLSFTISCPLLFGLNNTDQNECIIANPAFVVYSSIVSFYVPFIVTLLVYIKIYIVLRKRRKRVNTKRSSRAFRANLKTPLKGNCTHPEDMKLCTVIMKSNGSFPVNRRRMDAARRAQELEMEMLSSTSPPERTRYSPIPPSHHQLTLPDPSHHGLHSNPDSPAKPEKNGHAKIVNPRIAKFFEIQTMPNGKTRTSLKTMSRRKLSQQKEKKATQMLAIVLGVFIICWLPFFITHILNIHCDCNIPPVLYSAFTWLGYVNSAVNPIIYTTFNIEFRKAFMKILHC
T2 sequence (P18901 whole entry): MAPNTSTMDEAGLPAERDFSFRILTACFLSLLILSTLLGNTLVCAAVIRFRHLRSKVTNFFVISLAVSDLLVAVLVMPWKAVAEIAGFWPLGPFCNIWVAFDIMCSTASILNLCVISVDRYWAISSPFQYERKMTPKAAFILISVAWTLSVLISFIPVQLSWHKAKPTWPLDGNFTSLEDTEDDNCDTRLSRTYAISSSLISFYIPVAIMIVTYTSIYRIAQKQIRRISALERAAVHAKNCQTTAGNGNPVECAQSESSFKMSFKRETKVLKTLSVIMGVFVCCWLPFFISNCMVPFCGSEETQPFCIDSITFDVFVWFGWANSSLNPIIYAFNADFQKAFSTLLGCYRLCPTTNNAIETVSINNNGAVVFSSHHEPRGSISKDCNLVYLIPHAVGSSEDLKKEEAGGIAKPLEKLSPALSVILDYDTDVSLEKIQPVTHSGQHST

| Structure (SMILES) | IC50 (D(2) dopamine receptor [1]) [nM] | IC50 (D(1A) dopamine receptor [2]) [nM] | IC50 [3] [nM] | IC50 [4] [nM] | IC50 (D(2) dopamine receptor [5]) | IC50 (D(1A) dopamine receptor [6]) | IC50 [7] [nM] | IC50 (D(1A) dopamine receptor [8]) |
| --- | --- | --- | --- | --- | --- | --- | --- | --- |
| NC1CCc2cc(O)c(O)cc2C1 (stereo not given) | 700 | – | – | – | – | – | – | – |
| C#CCN1CCCC2Cc3c(O)cccc3CC21 (stereo not given) | 5110 | 700 | 251 | 209 | – | – | – | – |
| C#CCN1CCCC2Cc3c(cccc3OC)CC21 (stereo not given) | – | – | 197 | 1850 | Not Active | Not Active | – | – |
| COc1cccc2c1CC1CCCNC1C2 (stereo not given) | – | – | 67.5 | 2200 | Not Active | Not Active | – | – |
| c1ccc2c(c1)CC[C@H]1NCCC[C@H]21 | – | – | 154 | – | Not Active | Not Active | – | – |
| Oc1cccc2c1CC1CCCN(C/C=C/I)C1C2 (stereo not given) | 490 | 120 | 0.5 | 54 | – | – | – | – |
| COc1cccc2c1CC[C@@H]1[C@@H]2CCCN1C/C=C/I | – | 270 | – | 508 | Not Active | – | 18 | – |
| C#CCN1CCC[C@@H]2c3cccc(OC)c3CC[C@H]21 | – | – | – | 497 | Not Active | Not Active | 196 | – |
| Oc1cccc2c1CC[C@@H]1[C@@H]2CCCN1C/C=C/I | – | 1130 | – | 225 | Not Active | – | 47 | – |
| C#CCN1CCC[C@@H]2c3cccc(O)c3CC[C@H]21 | – | – | – | – | Not Active | – | 49 | Not Active |
| C#CCN1CCC[C@@H]2c3ccccc3CC[C@H]21 | – | – | 160 | – | Not Active | Not Active | – | – |
| I/C=C/CN1CCC[C@@H]2c3ccccc3CC[C@H]21 | – | 1900 | – | 253 | Not Active | – | 128 | – |
| c1ccc2c(c1)CC1CCCNC1C2 (stereo not given) | – | – | – | – | Not Active | – | 130 | Not Active |
| COc1cccc2c1CC[C@H]1NCCC[C@H]21 | – | – | – | – | Not Active | Not Active | 55 | – |
| I/C=C/CN1CCCC2Cc3ccccc3CC21 (stereo not given) | – | 220 | 33 | 274 | Not Active | – | – | – |
| COc1cccc2c1CC1CCCN(C/C=C/I)C1C2 (stereo not given) | – | 80 | 226 | 43 | Not Active | – | – | – |
| C#CCN1CCCC2Cc3ccccc3CC21 (stereo not given) | – | – | 142 | 1300 | Not Active | – | – | Not Active |

— ChEMBL document CHEMBL1131611, “N-(Iodopropenyl)-octahydrobenzo[f]- and -[g]quinolines: synthesis and adrenergic and dopaminergic activity studies” (J Med Chem, 1998)
